# From ChEMBL document CHEMBL3286225, “Novel carboline derivatives as potent antifungal lead compounds: design, synthesis, and biological evaluation” (ACS Med Chem Lett, 2014)
# Active and inactive are the calls of the source. The rule behind the calls is not given here.
# Legend:
# [1] = tested on: WI-38; assay: Cytotoxicity against human WI38 cells by MTT assay; assay type: cell-based
# [2] = tested on: Candida albicans; assay: Antifungal activity against fluconazole-resistant Candida albicans 07109 after 24 hrs by serial dilution method; assay type: functional; settings: Candida albicans, 07109, 24 h
# [3] = tested on: Candida albicans; assay: Antifungal activity against fluconazole-sensitive Candida albicans SC5314 assessed as change in eburicol composition at 8 ug/ml after 24 hrs by GC-MS analysis relative to control; assay type: functional
# Outline: (§1)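 C. albicans SC5314 exposed to 8 μg/mL for 24 h, sterols analysed by GC-MS with cholesterol internal standard; each sterol expressed as % of total sterol fraction versus no-drug control; average of three independent experiments.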
# [4] = biological target: T1, CYP2C9 (Homo sapiens, UniProt P11712); assay: Inhibition of CYP2C9 in human liver microsomes assessed as tolbutamide conversion to 4-hydroxy tolbutamide at 0.25 uM preincubated for 10 mins followed by NADPH addition measured after 15 mins by LC-MS/MS analysis relative to control; assay type: ADME; settings: probe tolbutamide
# T1 sequence (P11712 whole entry): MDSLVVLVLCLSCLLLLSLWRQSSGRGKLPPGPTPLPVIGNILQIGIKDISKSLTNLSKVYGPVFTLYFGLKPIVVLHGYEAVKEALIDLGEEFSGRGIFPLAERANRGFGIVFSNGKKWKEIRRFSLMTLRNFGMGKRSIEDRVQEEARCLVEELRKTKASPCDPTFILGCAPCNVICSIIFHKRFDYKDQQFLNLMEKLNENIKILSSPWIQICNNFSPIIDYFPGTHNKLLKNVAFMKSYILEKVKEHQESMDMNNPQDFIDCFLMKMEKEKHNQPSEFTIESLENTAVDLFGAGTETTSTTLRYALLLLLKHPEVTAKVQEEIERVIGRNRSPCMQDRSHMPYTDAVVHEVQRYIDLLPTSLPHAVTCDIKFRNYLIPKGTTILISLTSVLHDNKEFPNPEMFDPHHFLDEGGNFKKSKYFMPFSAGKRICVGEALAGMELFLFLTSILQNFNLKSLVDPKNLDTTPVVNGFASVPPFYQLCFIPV
# [5] = tested on: Trichophyton rubrum; assay: Antifungal activity against Trichophyton rubrum Cmccftla after 7 days by serial dilution method; assay type: functional; settings: 168 h
# [6] = biological target: Cytochrome P450 2C9 (Homo sapiens, UniProt P11712); assay: Inhibition of CYP2C9 in human liver microsomes assessed as tolbutamide conversion to 4-hydroxy tolbutamide preincubated for 10 mins followed by NADPH addition measured after 15 mins by LC-MS/MS analysis; assay type: ADME
# Cytochrome P450 2C9, sequence (P11712 whole entry): as above
# [7] = biological target: T2, CYP3A4 (Homo sapiens, UniProt P08684); assay: Inhibition of CYP3A4 in human liver microsomes assessed as midazolam conversion to 1'-hydroxy midazolam at 25 uM preincubated for 10 mins followed by NADPH addition measured after 15 mins by LC-MS/MS analysis relative to control; assay type: ADME; settings: probe midazolam
# T2 sequence (P08684 whole entry): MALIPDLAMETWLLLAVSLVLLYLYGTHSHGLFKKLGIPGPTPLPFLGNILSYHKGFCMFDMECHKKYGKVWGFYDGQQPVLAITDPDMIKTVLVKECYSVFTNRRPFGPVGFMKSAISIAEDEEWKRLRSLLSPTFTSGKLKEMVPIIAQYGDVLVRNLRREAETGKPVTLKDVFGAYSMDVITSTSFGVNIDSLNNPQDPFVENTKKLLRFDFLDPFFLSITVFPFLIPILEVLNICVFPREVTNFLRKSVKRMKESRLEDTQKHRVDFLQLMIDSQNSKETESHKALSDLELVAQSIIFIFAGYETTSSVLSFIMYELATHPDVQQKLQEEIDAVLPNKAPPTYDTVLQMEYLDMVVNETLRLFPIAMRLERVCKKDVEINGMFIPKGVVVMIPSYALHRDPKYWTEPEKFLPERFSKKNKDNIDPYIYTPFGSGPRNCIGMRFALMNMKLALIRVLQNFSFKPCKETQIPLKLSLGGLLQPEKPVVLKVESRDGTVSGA
# [8] = tested on: Candida tropicalis; assay: Antifungal activity against Candida tropicalis after 7 days by serial dilution method; assay type: functional; settings: 168 h
# [9] = tested on: Candida albicans; assay: Antifungal activity against fluconazole-sensitive Candida albicans SC5314 after 24 hrs by serial dilution method; assay type: functional; settings: SC5314, 24 h
# [10] = tested on: Candida albicans; assay: Fungicidal activity against fluconazole-sensitive Candida albicans SC5314 after 12 to 48 hrs; assay type: functional, organism-based
# Outline: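 Time-kill assay starting from 10^5 CFU/mL C. albicans SC5314. Test concentrations ranged from 2–32 μg/mL. Untreated and fluconazole 32 μg/mL controls were included. Viable counts (CFU/mL) were taken at 0, 12, 24 and 48 h of incubation.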
# [11] = tested on: Candida albicans; assay: Antifungal activity against fluconazole-sensitive Candida albicans SC5314 assessed as thickening of middle sphere of cell wall at 8 ug/ml after 8 hrs by TEM analysis; assay type: functional, organism-based
# Outline: (§2)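 Transmission electron microscopy of C. albicans SC5314 cells exposed to 8 μg/mL for 8 h. Untreated cells and cells given fluconazole 8 μg/mL for 8 h served as controls. Cell wall layers, cytoplasmic density and vacuole shape were compared by eye.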
# [12] = tested on: Candida albicans; assay: Inhibition of biofilm formation of fluconazole-sensitive Candida albicans SC5314 after 48 hrs by XTT assay; assay type: functional, organism-based
# Outline: (§3)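 Biofilm formation by C. albicans SC5314 was tested with compound at 2–64 μg/mL. Untreated and fluconazole 64 μg/mL controls were included. Biofilm was quantified by XTT reduction and expressed as % of untreated control. Mean ± SD of three independent experiments; ANOVA and Student t test, p<0.05.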
# [13] = biological target: T3, CYP2C19 (Homo sapiens, UniProt P33261); assay: Inhibition of CYP2C19 in human liver microsomes assessed as S-mephenytoin conversion to 4'-hydroxy mephenytoin at 2.5 uM preincubated for 10 mins followed by NADPH addition measured after 15 mins by LC-MS/MS analysis relative to control; assay type: ADME; settings: probe S-mephenytoin
# T3 sequence (P33261 whole entry): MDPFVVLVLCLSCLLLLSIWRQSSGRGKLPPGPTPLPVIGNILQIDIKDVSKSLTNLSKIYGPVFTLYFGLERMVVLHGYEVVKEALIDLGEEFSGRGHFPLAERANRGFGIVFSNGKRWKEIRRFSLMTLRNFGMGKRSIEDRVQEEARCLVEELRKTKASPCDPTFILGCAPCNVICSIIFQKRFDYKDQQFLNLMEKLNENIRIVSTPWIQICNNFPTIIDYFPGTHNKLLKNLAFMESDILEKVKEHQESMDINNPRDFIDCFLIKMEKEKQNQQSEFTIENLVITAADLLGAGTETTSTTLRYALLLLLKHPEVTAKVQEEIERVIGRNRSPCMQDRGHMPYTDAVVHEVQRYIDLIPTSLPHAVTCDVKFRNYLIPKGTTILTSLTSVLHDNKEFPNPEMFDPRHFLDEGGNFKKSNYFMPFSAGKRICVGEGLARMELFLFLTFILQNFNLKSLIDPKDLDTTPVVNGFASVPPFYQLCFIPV
# [14] = tested on: Candida albicans; assay: Inhibition of biofilm formation of fluconazole-sensitive Candida albicans SC5314 at 64 ug/ml after 48 hrs by XTT assay relative to control; assay type: functional; settings: SC5314, 48 h
# Outline: (§4)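 Biofilm formation by C. albicans SC5314 or 103 in presence of 2–64 μg/mL drug (fluconazole 64 μg/mL reference); quantified by XTT reduction as % of blank control; mean ± standard deviation of three independent experiments, ANOVA and Student t test.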
# [15] = tested on: Candida albicans; assay: Inhibition of biofilm formation of fluconazole-resistant Candida albicans 103 at 32 ug/ml after 48 hrs by XTT assay; assay type: functional; settings: Candida albicans, 103, 48 h; outline: as §4
# [16] = tested on: Candida albicans; assay: Antifungal activity against fluconazole-sensitive Candida albicans SC5314 assessed as thinning of outer sphere of cell wall at 8 ug/ml after 8 hrs by TEM analysis; assay type: functional, organism-based; outline: as §2
# [17] = biological target: T2, CYP3A4; assay: Inhibition of CYP3A4 in human liver microsomes assessed as testosterone conversion to 6-hydroxy testosterone at 2.5 uM preincubated for 10 mins followed by NADPH addition measured after 15 mins by LC-MS/MS analysis relative to control; assay type: ADME; settings: probe testosterone
# [18] = tested on: Candida albicans; assay: Inhibition of hyphal growth of fluconazole-sensitive Candida albicans SC5314 assessed as appearance of pseudohyphal form at 2 ug/ml after 16 hrs by light microscopic analysis; assay type: functional, organism-based
# Outline: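 C. albicans SC5314 was grown in RPMI 1640 at 37 °C for 16 h, without compound or with 2–8 μg/mL. A fluconazole 8 μg/mL control was included. Cell morphology (hyphae, pseudohyphae, budding yeast) was then scored by microscopy.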
# [19] = biological target: T1, CYP2C9; assay: Inhibition of CYP2C9 in human liver microsomes assessed as tolbutamide conversion to 4-hydroxy tolbutamide at 2.5 uM preincubated for 10 mins followed by NADPH addition measured after 15 mins by LC-MS/MS analysis relative to control; assay type: ADME; settings: probe tolbutamide
# [20] = tested on: Candida albicans; assay: Fungicidal activity against fluconazole-sensitive Candida albicans SC5314 assessed as reduction in fungi density after 24 hrs; assay type: functional, organism-based
# Outline: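 Time-kill: C. albicans (SC5314 or 103) inoculated at 10^5 CFU/mL, untreated or with drug (2–32 μg/mL; fluconazole 32 μg/mL reference); CFU/mL counted after 0, 12, 24 and 48 h.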
# [21] = tested on: Candida albicans; assay: Antifungal activity against fluconazole-sensitive Candida albicans SC5314 assessed as abnormal vacuole shape at 8 ug/ml after 8 hrs by TEM analysis; assay type: functional, organism-based; outline: as §2
# [22] = tested on: Candida albicans; assay: Antifungal activity against fluconazole-sensitive Candida albicans SC5314 assessed as change in sterol composition at 8 ug/ml after 24 hrs by GC-MS analysis (reference value: 8.5%); assay type: functional; outline: as §1
# [23] = biological target: T2, CYP3A4; assay: Inhibition of CYP3A4 in human liver microsomes assessed as midazolam conversion to 1'-hydroxy midazolam at 2.5 uM preincubated for 10 mins followed by NADPH addition measured after 15 mins by LC-MS/MS analysis relative to control; assay type: ADME; settings: probe midazolam
# [24] = tested on: Candida albicans; assay: Inhibition of biofilm formation of fluconazole-sensitive Candida albicans SC5314 at 4 ug/ml after 48 hrs by XTT assay relative to control; assay type: functional; settings: SC5314, 48 h; outline: as §3
# [25] = biological target: T3, CYP2C19; assay: Inhibition of CYP2C19 in human liver microsomes assessed as S-mephenytoin conversion to 4'-hydroxy mephenytoin at 0.25 uM preincubated for 10 mins followed by NADPH addition measured after 15 mins by LC-MS/MS analysis relative to control; assay type: ADME; settings: probe S-mephenytoin
# [26] = tested on: Candida albicans; assay: Antifungal activity against fluconazole-sensitive Candida albicans SC5314 assessed as change in lanosterol composition at 8 ug/ml after 24 hrs by GC-MS analysis (reference value: 1.5%); assay type: functional; outline: as §1
smiles,measurement,setting,value
Fc1ccc2c(c1)c1c(n2CCCOc2ccc(Cl)cc2)CCNC1,IC50,[1],> 40 µg/mL
same,MIC80,[2],4 µg/mL
same,Activity,[3],12.4%
same,"inhibition at 0.25 h, 0.25 µM",[4],-2%
same,MIC80,[5],2 µg/mL
same,IC50,[6],> 25 µM
same,"inhibition at 0.25 h, 25 µM",[7],50%
same,MIC80,[8],4 µg/mL
same,MIC80,[9],2 µg/mL
same,Activity,[10],Dose-dependent effect
same,Activity,[11],Active
same,inhibition,[12],Dose-dependent effect
same,"inhibition at 0.25 h, 2.5 µM",[13],5%
same,inhibition at 64 µg/mL,[14],> 80%
same,inhibition at 32 µg/mL,[15],> 75%
same,Activity,[16],Active
same,"inhibition at 0.25 h, 2.5 µM",[17],-10%
same,growth inhibition (GI),[18],Active
same,"inhibition at 0.25 h, 2.5 µM",[19],8%
same,Activity,[20],Active
same,Activity,[21],Active
same,Activity,[22],31.5%
same,"inhibition at 0.25 h, 2.5 µM",[23],-10%
same,inhibition at 4 µg/mL,[24],> 50%
same,"inhibition at 0.25 h, 0.25 µM",[25],4%
same,Activity,[26],12.2%
